In ChEMBL document CHEMBL1687889, “Antitumor agents. 284. New desmosdumotin B analogues with bicyclic B-ring as cytotoxic and antitubulin agents” (J Med Chem, 2011):
The source made the active and inactive calls. The rule behind the calls is not given here.

Key:
[1] = Antiproliferative activity against human KBVIN cells after 3 days by sulforhodamine B assay; assay type: functional; details: 72 h
Summary of the method: (§1)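 Cells grown in RPMI-1640 with 25 mM HEPES, 0.25% sodium bicarbonate, 10% FBS and 100 μg/mL kanamycin. Exposed to compound for 3 days, with at most 0.5% v/v DMSO. Attached cells fixed in cold 50% TCA, stained with 0.4% sulforhodamine B, and the bound dye solubilized. A562 read. GI50 is the concentration giving a 50% absorbance drop versus untreated cells.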

HCT-8 [2] = assay: Antiproliferative activity against human HCT8 cells after 3 days by sulforhodamine B assay; assay type: functional; details: HCT-8, 72 h; summary of the method: as §1
KB [3] = assay: Antiproliferative activity against human KB cells after 3 days by sulforhodamine B assay; assay type: functional; details: 72 h; summary of the method: as §1
HepG2 [4] = assay: Antiproliferative activity against human HepG2 cells after 3 days by sulforhodamine B assay; assay type: functional; details: HepG2, 72 h
Summary of the method: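 Sulforhodamine B assay over 3 days in culture, with at most 0.5% v/v DMSO. Attached cells fixed in cold 50% TCA, stained with 0.4% SRB, and the dye solubilized. Absorbance read at 562 nm. GI50 is the concentration causing a 50% fall in absorbance relative to untreated cells.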

PC-3 [5] = assay: Antiproliferative activity against human PC3 cells after 3 days by sulforhodamine B assay; assay type: functional; details: PC-3, 72 h
A549 [6] = assay: Antiproliferative activity against human A549 cells after 3 days by sulforhodamine B assay; assay type: functional; details: A549, 72 h; summary of the method: as §1
[7] = Inhibition of tubulin assembly after 20 mins by turbidimetric assay; details: read-out: IC50
Summary of the method: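 Turbidimetry at 350 nm. 10 μM (1.0 mg/mL) tubulin preincubated with compound for 15 min at 30 °C without GTP, then chilled, and 0.4 mM GTP added. Turbidity followed for 20 min at 30 °C after a temperature jump from 0 °C. IC50 is the concentration halving the turbidity increase relative to control.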

[8] = Displacement of [3H]colchicine from tubulin at 5 uM for 10 mins
Summary of the method: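 1.0 μM tubulin incubated with 5.0 μM [3H]colchicine and 5.0 μM inhibitor for 10 min at 37 °C, when control samples reach about 40–60% of maximal colchicine binding. Result given as percent inhibition of colchicine binding.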

MCF7 [9] = assay: Antiproliferative activity against human MCF7 cells after 3 days by sulforhodamine B assay; assay type: functional; details: MCF7, 72 h
DU-145 = assay: Antiproliferative activity against human DU145 cells after 3 days by sulforhodamine B assay; assay type: functional; details: DU-145, 72 h
MCF7 [10] = assay: Antiproliferative activity against human MCF7 cells at 20 ug/ml after 3 days by sulforhodamine B assay; assay type: functional, cell-based
A549 [11] = assay: Antiproliferative activity against human A549 cells at 20 ug/ml after 3 days by sulforhodamine B assay; assay type: functional, cell-based
HCT-8 [12] = assay: Antiproliferative activity against human HCT8 cells at 20 ug/ml after 3 days by sulforhodamine B assay; assay type: functional, cell-based
PC-3 [13] = assay: Antiproliferative activity against human PC3 cells at 20 ug/ml after 3 days by sulforhodamine B assay; assay type: functional, cell-based
HepG2 [14] = assay: Antiproliferative activity against human HepG2 cells at 20 ug/ml after 3 days by sulforhodamine B assay; assay type: functional, cell-based
KB [15] = assay: Antiproliferative activity against human KB cells at 20 ug/ml after 3 days by sulforhodamine B assay; assay type: functional, cell-based
A549 [16] = assay: Inhibition of microtubule polymerization in human A549 cells after 24 hs by immunofluorescence staining; assay type: cell-based
Summary of the method: (§2)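 A549 cells held in chamber slides 12 h, then exposed to compound (0.1 nM) or DMSO for 24 h at 37 °C; fixed in 4% paraformaldehyde/PBS, permeabilized with 0.5% Triton X-100, stained with anti-α-tubulin monoclonal plus FITC secondary and DAPI for nuclei; microtubules and mitotic spindles scored by fluorescence microscopy. Comparators: colchicine 100 nM, paclitaxel 1.5 nM, doxorubicin 500 nM.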

A549 [17] = assay: Inhibition of spindle formation in human A549 cells after 24 hs by DAPI staining; assay type: functional, cell-based; summary of the method: as §2
KBVIN = assay: Antiproliferative activity against human KBVIN cells at 20 ug/ml after 3 days by sulforhodamine B assay; assay type: functional, cell-based

Compound | GI50 [1] [µM] | GI50 (HCT-8 [2]) [µM] | GI50 (KB [3]) [µM] | GI50 (HepG2 [4]) [µM] | GI50 (PC-3 [5]) [µM] | GI50 (A549 [6]) [µM] | IC50 [7] [µM] | inhibition [8] [%] | GI50 (MCF7 [9]) [µM] | GI50 (DU-145) [µM] | Activity (MCF7 [10]) | Activity (A549 [11]) | Activity (HCT-8 [12]) | Activity (PC-3 [13]) | Activity (HepG2 [14]) | Activity (KB [15]) | inhibition (A549 [16]) | inhibition (A549 [17]) | Activity (KBVIN)
CCC1=C(O)c2c(oc(-c3cccc4ccccc34)cc2=O)C(CC)(CC)C1=O [2-(NAPHTHALEN-1-YL)-6,8,8-TRIETHYL DESMOSDUMOTIN B] | 0.77 | 1.03 | 1.55 | 2.06 | 1.03 | 1.55 | 2.3 | 43 | 1.55 | – | – | – | – | – | – | – | – | – | –
CCC1=C(O)c2c(oc(-c3cccc4ccsc34)cc2=O)C(CC)(CC)C1=O | 0.94 | 11.2 | 2.49 | 1.9 | 3.81 | 5.84 | – | – | – | 0.74 | – | – | – | – | – | – | – | – | –
CCC1=C(O)c2c(oc(-c3c(O)ccc4sccc34)cc2=O)C(CC)(CC)C1=O | 0.78 | 3.66 | 0.76 | 1.02 | 21.5 | 3.17 | 3.4 | 52 | – | 1.12 | – | – | – | – | – | – | – | – | –
CC1=C(O)c2c(oc(-c3ccc4c(c3)OCCO4)cc2=O)C(C)(C)C1=O | 0.65 | 1.3 | 0.76 | 23.7 | 1.5 | – | 3.7 | 36 | – | – | – | – | – | – | – | – | – | – | –
CC1=C(O)c2c(oc(-c3ccc(C)c4ccccc34)cc2=O)C(C)(C)C1=O | 0.72 | 2.56 | 0.61 | 1.33 | 13.3 | 1.25 | 2.5 | 37 | – | – | – | – | – | – | – | – | – | – | –
CCC1=C(O)c2c(oc(-c3csc4ccc(Br)cc34)cc2=O)C(CC)(CC)C1=O | 10.6 | 42.2 | 26.4 | 30.6 | 38 | 42.2 | – | – | – | 31.7 | – | – | – | – | – | – | – | – | –
CCC1=C(O)c2c(oc(-c3sc4ccccc4c3C)cc2=O)C(CC)(CC)C1=O | > 25 | > 25 | > 25 | > 25 | > 25 | > 25 | – | – | – | > 25 | – | – | – | – | – | – | – | – | –
CC1=C(O)C(C)(C)c2oc(-c3ccccc3)cc(=O)c2C1=O [DESMOTUMOTIN B] | 13.5 | – | – | – | – | – | – | – | – | – | inactive | inactive | inactive | inactive | inactive | inactive | – | – | –
CCC1=C(O)c2c(oc(-c3ccc(C)c4ccccc34)cc2=O)C(CC)(CC)C1=O | 0.27 | 0.62 | 0.47 | 1.24 | 2.49 | 0.5 | 2.7 | 50 | 0.75 | – | – | – | – | – | – | – | – | – | –
CCC1=C(O)c2c(oc(-c3cccc4ccccc34)c(Br)c2=O)C(CC)(CC)C1=O | 12 | 13.9 | 6.41 | – | – | 25.6 | – | – | 24.6 | – | – | – | – | inactive | inactive | – | – | – | –
CCC1=C(O)c2c(oc(-c3csc4ccc(C)cc34)cc2=O)C(CC)(CC)C1=O | > 98 | 93.1 | 53.9 | > 98 | > 98 | > 98 | – | – | – | > 98 | – | – | – | – | – | – | – | – | –
COc1cc2c(c(OC)c1OC)-c1ccc(OC)c(=O)cc1[C@@H](NC(C)=O)CC2 | – | – | – | – | – | – | – | – | – | – | – | – | – | – | – | – | Active | Active | –
CCC1=C(O)c2c(oc(-c3c(OC)ccc4sccc34)cc2=O)C(CC)(CC)C1=O | 11.1 | 19.6 | 11.3 | 24.8 | 51.9 | 66 | – | – | – | 21.5 | – | – | – | – | – | – | – | – | –
CCC1=C(O)c2c(oc(-c3c(C)sc4ccccc34)cc2=O)C(CC)(CC)C1=O | 0.76 | 2.7 | 0.61 | 2.03 | 90.7 | 1.35 | 3.4 | 38 | – | 3.92 | – | – | – | – | – | – | – | – | –
CCC1=C(O)c2c(oc(-c3ccc(-c4ccccc4)cc3)cc2=O)C(CC)(CC)C1=O | 12.1 | – | 18.1 | 19.3 | 8.45 | 18.1 | – | – | 15.7 | – | – | – | inactive | – | – | – | – | – | –
CCC1=C(O)c2c(oc(-c3ccc4c(c3)c3ccccc3n4CC)cc2=O)C(CC)(CC)C1=O | – | – | – | – | – | – | – | – | – | – | inactive | inactive | inactive | inactive | inactive | inactive | – | – | inactive
CCC1=C(O)c2c(oc(-c3csc4ccccc34)cc2=O)C(CC)(CC)C1=O | 0.07 | 0.13 | 0.08 | 0.13 | 0.16 | 0.06 | 2 | 78 | 0.11 | – | – | – | – | – | – | – | Active | Active | –
CCC1=C(O)c2c(oc(-c3ccc(OC)c4ccc(OC)cc34)cc2=O)C(CC)(CC)C1=O | – | – | – | – | – | – | – | – | – | – | inactive | inactive | inactive | inactive | inactive | inactive | – | – | inactive
CCC1=C(O)c2c(oc(-c3cccc4c3oc3ccccc34)cc2=O)C(CC)(CC)C1=O | – | – | – | – | – | – | – | – | – | – | inactive | inactive | inactive | inactive | inactive | inactive | – | – | inactive
CCCC1=C(O)c2c(oc(-c3cccc4ccccc34)cc2=O)C(CCC)(CCC)C1=O | – | 23.3 | 18.6 | – | 17.4 | 23.3 | – | – | – | – | inactive | – | – | – | inactive | – | – | – | –
CC1=C(O)c2c(oc(-c3csc4ccccc34)cc2=O)C(C)(C)C1=O | 0.09 | 1.08 | 0.11 | 0.57 | 0.91 | 0.23 | 2.4 | 69 | – | – | – | – | – | – | – | – | – | – | –
CCC1=C(O)c2c(oc(-c3c4ccccc4cc4ccccc34)cc2=O)C(CC)(CC)C1=O | – | – | – | – | – | – | – | – | – | – | inactive | inactive | inactive | inactive | inactive | inactive | – | – | inactive
CCC1=C(O)c2c(oc(-c3ccc4sccc4c3)cc2=O)C(CC)(CC)C1=O | > 25 | > 25 | 11.2 | > 25 | > 25 | > 25 | – | – | – | 10.4 | – | – | – | – | – | – | – | – | –
CCC1=C(O)c2c(oc(-c3c(OC)c(OC)cc4ccccc34)cc2=O)C(CC)(CC)C1=O | 35.7 | – | – | – | – | – | – | – | – | – | – | inactive | inactive | – | – | inactive | – | – | –
CCC1=C(O)c2c(oc(-c3ccc(OC)c4ccccc34)cc2=O)C(CC)(CC)C1=O | 1.56 | 3.35 | 1.67 | 1.48 | 2.39 | 1.48 | 2.7 | 31 | 3.59 | – | – | – | – | – | – | – | – | – | –
CCC1=C(O)c2c(oc(-c3ccc4c(c3)OCCO4)cc2=O)C(CC)(CC)C1=O | 1.14 | 2.27 | 1.26 | 1.52 | 1.52 | 1.52 | 6.5 | 33 | 1.89 | – | – | – | – | – | – | – | – | – | –
CCC1=C(O)c2c(oc(-c3cc4ccccc4o3)cc2=O)C(CC)(CC)C1=O | 14.6 | 5.82 | 14.8 | 15.1 | 5.82 | 17.2 | – | – | – | – | inactive | – | – | – | – | – | – | – | –
CCC1=C(O)c2c(oc(-c3ccc4cc(OC)ccc4c3)cc2=O)C(CC)(CC)C1=O | 9.57 | 12 | 10.8 | 13.4 | 4.78 | 16.8 | – | – | 8.37 | – | – | – | – | – | – | – | – | – | –
